Compound activity as filed in PubChem.
M1 PAM = positive allosteric modulators of human M1 muscarinic receptor. CHO-K1 hM1, Fluo-8 calcium fluorescence, ACh EC20; 0% = ACh EC20, 100% = maximal ACh. activation, % at 3 µM. actives 0.088% (n = 360,000); in the data active means activation above about 19%, passing the limit was not always enough
m5-HT2A agonist = activates the mouse 5-HT2A serotonin receptor; CHO-K1 mHTR2A beta-arrestin complementation, luminescence; percent of 30 µM serotonin response; activation, % at 7.6 µM; AID 624169; actives 0.66% (n = 360,000); P35363;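 active means activation above a run cutoff, the mean activation of all tested compounds plus 3 SD, cut at about 14% in these data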;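 further: 0% = plate median of compound wells and 100% = 30 µM serotonin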
Target sequence (P35363 whole entry, looked up): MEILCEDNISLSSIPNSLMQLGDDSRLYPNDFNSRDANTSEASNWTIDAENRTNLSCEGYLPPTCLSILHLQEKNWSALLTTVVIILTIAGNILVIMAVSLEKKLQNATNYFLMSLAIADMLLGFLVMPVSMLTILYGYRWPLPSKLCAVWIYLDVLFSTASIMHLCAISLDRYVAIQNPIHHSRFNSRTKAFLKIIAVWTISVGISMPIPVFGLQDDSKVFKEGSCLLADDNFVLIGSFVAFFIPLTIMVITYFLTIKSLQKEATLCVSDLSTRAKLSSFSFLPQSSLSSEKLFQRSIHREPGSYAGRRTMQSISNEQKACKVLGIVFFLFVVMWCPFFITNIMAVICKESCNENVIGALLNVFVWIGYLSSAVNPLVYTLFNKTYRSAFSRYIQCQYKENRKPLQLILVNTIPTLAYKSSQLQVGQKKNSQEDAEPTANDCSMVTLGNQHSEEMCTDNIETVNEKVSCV
CHRM1 antagonist = blocks human M1 muscarinic receptor | CHO-K1 hM1, Fluo-8 calcium fluorescence, ACh EC80 antagonist | actives 1.3% (n = 360,000) | AID 588852 | inhibition, % at 3 µM;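 active means percent inhibition above its own plate's cutoff, namely the mean of that plate's compound wells plus 3 SD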;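 further: peak over basal fluorescence ratio during 140 s after agonist addition; 0% = ACh EC80 plus DMSO and 100% = DMSO alone without agonist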
TAAR1 antagonist = human TAAR1 antagonism; Q96RJ0; CHO RD-HGA16 TAAR1, Fluo-8 calcium fluorescence, antagonist; inhibition, % at 3 µM; actives 1.5% (n = 360,000);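 active means inhibition above a per-plate cutoff, the mean inhibition of test compounds on that plate plus 3 SD, cut at about 49% in these data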;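 further: 0% = DMSO plus EC80 beta-PEA response and 100% = DMSO alone without agonist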
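Test system: RD-HGA16 CHO cells with stable hTAAR1 and Gα16 / Probe or stimulus: EC80 β-phenethylamine stimulus / Times: seeding 17-24 h prior, 75-min 37 °C, 30-min RT dye loading / Detection: Fluo-8 calcium-sensitive fluorescence / Read-out basis: % inhibition scaled between DMSO and EC80 PEA controls / Repeats: singlicate, one well per test compound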
TAAR1 agonist = agonists of human TAAR1; actives 0.99% (n = 360,000); activation, % at 3 µM; CHO RD-HGA16 TAAR1, Fluo-8 calcium fluorescence; vehicle wells 0%, saturating PEA agonist 100%; Q96RJ0; AID 624467;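 active means activation above the mean activation of all test compounds in the run plus 3 SD, cut at about 38% in these data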
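Assay system – CHO-derived RD-HGA16 cells with stable Gα16 and human TAAR1 · Compound dosing – one-point dosing at 3 µM (nominal) · Incubation – 17-24 h seeding, 75 min 37 °C dye, 30 min RT · Measured by – kinetic Fluo-8 calcium fluorescence · Control set – DMSO vehicle as 0%, PEA at EC100 as 100% · Repeats – single well for each compound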
CHRM1 agonist = agonists of human M1 muscarinic receptor; AID 588814; activation, % at 3 µM; actives 0.33% (n = 360,000); CHO-K1 hM1, Fluo-8 calcium fluorescence, agonist mode; 0% DMSO, 100% acetylcholine EC100; P11229;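 active means activation above the run's mean compound activation plus 3 SD, cut at about 16% in these data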;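 further: peak over basal fluorescence ratio within a 140 s kinetic read after compound addition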
nonsel antag count = nonselective antagonism, TAAR1 counter-screen | shares compounds with TAAR1 antagonist | counterscreen cell line, calcium fluorescence, antagonist mode | inhibition, % at 3 µM | actives 77% (n = 2,400); in the data active means inhibition above about 22%;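 further: CHO-Ga16 host cells stimulated with ATP at an EC80 level; 0% = agonist EC80 plus vehicle and 100% = vehicle without agonist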
TAAR1 antag conf = human TAAR1 antagonism, confirmed | inhibition, % at 3 µM | actives 40% (n = 2,400) | TAAR1-expressing cells, fluorescence antagonist read-out | shares compounds with TAAR1 antagonist | AID 651785; in the data active means inhibition above about 49%;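 further: CHO-Ga16 host cells challenged with agonist PEA near its EC80; 0% = agonist at EC80 plus vehicle and 100% = vehicle with no agonist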
Ga16 ag counter = counter-screen for TAAR1 antagonists: nonselective Ga16 agonists. shares compounds with TAAR1 antagonist. Ga16-expressing cells, calcium fluorescence, agonist counterscreen. activation, % at 3 µM. actives 18% (n = 2,400). AID 651953; in the data active means activation above about 12%;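 further: 0% = vehicle wells and 100% = saturating stimulus response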
TAAR1 ag count = activates human TAAR1 in antagonist counter-screen. shares compounds with TAAR1 antagonist. hTAAR1 cell line, fluorescence activation, agonist mode. activation, % at 3 µM. actives 2% (n = 2,400); in the data active means activation above about 37%;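 further: CHO cells stably expressing TAAR1 with calcium dye readout; 0% = DMSO vehicle and 100% = full agonist response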
Numbers without * were called inactive; x = not tested or not shown. Most compounds without a hit are left out; they make up all but 3.9% or so of the library.

SMILES	M1 PAM	m5-HT2A agonist	CHRM1 antagonist	TAAR1 antagonist	TAAR1 agonist	CHRM1 agonist	nonsel antag count	TAAR1 antag conf	Ga16 ag counter	TAAR1 ag count
Cc1cc(-c2ccc(S(=O)(=O)N(C)Cc3ccccc3)cc2)on1	-8.0	-1.4	16.1	65.0*	9.2	-0.3	25.8*	50.9*	9.6	16.7
Cc1cccc(NC(=O)c2cc(S(=O)(=O)N3CCc4ccccc43)cn2C)c1C	5.4	-8.4	-20.1	-9.2	2.1	-3.5	x	x	x	x
O=C(CSc1ccccc1C(=O)NCc1ccccc1)NC1CCCCCCC1	-3.9	6.2	7.1	54.5*	12.5	-2.2	18.0	30.9	6.1	2.5
COc1cccc(CNC(=O)[C@H]2CCCN2C(=O)[C@H]2CCCN2C(=O)c2ccccc2C(F)(F)F)c1	x	x	x	-12.3	-0.1	x	x	x	x	x
Cc1ccc2c(c1)-c1c(cnn1CC(=O)N1CCCN(Cc3ccccc3F)C1)CO2	-8.0	1.6	15.4	75.3*	14.2	2.2	27.7*	51.8*	9.9	9.6
CC(=O)N1CCN(C(=O)c2[nH]c(C(F)(F)F)nc2-c2ccccc2)CC1	3.3	9.9	-24.3	3.2	0.1	-0.9	x	x	x	x
O=C(Nc1ccc(Br)cc1F)c1ccc2c(c1)OCCO2	1.0	3.8	6.5	-5.0	-1.6	-2.9	x	x	x	x
Cc1ccc2c(c1)C(=O)C(=O)N2Cc1ccc(Br)cc1	8.6	-6.7	0.3	82.0*	18.2	20.8*	19.3	43.1	7.5	-0.1
CCN(CC)C(=O)[C@H]1C[C@@H]2[C@H](C[C@@H](c3ccccc3)[C@H]1C)N(c1ccc(F)cc1)C(=O)N2CCCOc1ccccc1	x	x	x	68.8*	3.6	x	30.3*	57.8*	5.2	5.4
CCN(CC)c1ccc(NC(=O)COc2ccc(C#N)cc2)cc1S(=O)(=O)Nc1ccc(OC)cc1	1.1	-3.1	2.5	-2.2	2.5	1.8	x	x	x	x
COc1cccc(-n2c(SCC(N)=O)nc3c([nH]c4ccccc43)c2=O)c1	10.9	2.8	-12.6	8.7	11.0	0.1	x	x	x	x
O=C(O)c1ccc2c(c1)SC1=NS(=O)(=O)CCN12	6.1	-2.3	-7.2	-11.8	1.0	-3.6	x	x	x	x
CCOc1ccc(C(=O)Nc2ccccc2N2CCN(C(=O)c3ccccc3)CC2)cc1[N+](=O)[O-]	6.7	2.9	-8.2	66.9*	8.4	-3.2	24.9*	45.3	8.5	7.5
CC(C)(Cc1ccc(O)cc1)NC(=O)CC(=O)N/N=C/c1ccc(Cl)cc1	3.5	-3.9	-10.6	74.3*	28.8	-2.0	20.8	79.6*	4.2	43.0*
NS(=O)(=O)c1ccc(CCNS(=O)(=O)Cc2ccc(Cl)cc2)cc1	6.5	7.3	-11.8	-6.3	1.1	-3.2	x	x	x	x
O=C(NCc1ccccc1)c1[nH]c(C(F)(F)F)nc1-c1ccccc1	2.5	-3.8	-19.1	-20.7	5.4	3.8	x	x	x	x
COc1ccc(N(C)S(=O)(=O)c2cccc(C(=O)Nc3nnc(C)s3)c2)cc1	7.3	-1.0	-6.7	-8.8	0.6	-2.5	x	x	x	x
COCc1c(C(=O)OCc2nc3ccsc3c(=O)[nH]2)oc2ccccc12	-1.3	3.6	3.5	1.4	0.9	-3.9	x	x	x	x
O=C(c1oc2ccccc2c1CSCc1ccccc1)N1CCN(c2ncccn2)CC1	-6.1	-6.5	23.0	64.9*	11.0	-2.6	29.8*	40.9	4.6	4.3
C[C@H](CO)N1C[C@H](C)[C@@H](CN(C)C(=O)Nc2ccccc2)Oc2c(NC(=O)C3CCCCC3)cccc2C1=O	-13.6	0.7	18.9	8.8	6.2	-6.6	x	x	x	x
CCOC(=O)Cn1c(=O)oc2cc(S(=O)(=O)NCCc3ccc(C)cc3)ccc21	2.9	-2.7	-10.2	21.4	9.6	4.4	x	x	x	x
CCOC(=O)c1c(C)[nH]c(C(=O)COC(=O)CNS(=O)(=O)c2ccc(C)cc2)c1C	-5.7	-4.0	2.7	75.5*	12.0	-0.7	39.0*	52.2*	10.4	10.6
CSc1cccc(NC(=O)C2CCCN(S(=O)(=O)c3ccc(F)cc3)C2)c1 (configuration not stated)	-8.7	-5.7	2.5	56.0*	12.3	-5.5	22.6*	33.0	4.3	1.7
CCOC(=O)Cn1cnc2c(cnn2-c2ccc(OC)cc2)c1=O	4.7	3.3	-16.4	-17.5	0.2	-2.8	x	x	x	x
CCOC(=O)c1c(-c2ccccc2)nnn1-c1nc(OCC)nc(N2CCCCC2)n1	-9.5	5.7	3.1	52.7*	13.5	-4.2	22.9*	29.8	6.4	6.0
SMILES	M1 PAM	m5-HT2A agonist	CHRM1 antagonist	TAAR1 antagonist	TAAR1 agonist	CHRM1 agonist	nonsel antag count	TAAR1 antag conf	Ga16 ag counter	TAAR1 ag count
Cc1ccccc1CN1C(=O)[C@H]2Cc3c([nH]c4ccccc34)C(C)(C)N2C1=O	4.9	7.8	2.1	62.5*	15.2	-1.9	22.8*	35.5	5.7	5.7
O=C(CSc1nnc2c(n1)[nH]c1ccccc12)Nc1cccc(S(=O)(=O)N2CCOCC2)c1	-1.1	1.5	-25.5	70.4*	12.3	-2.9	42.6*	52.1*	9.4	10.4
COC(=O)c1ccc(-c2ccc(/C=N/N3C(=O)C4C5C=CC(C6CC56)C4C3=O)o2)cc1 (configuration not stated)	0.3	-2.5	4.5	61.8*	18.4	-1.8	27.3*	41.0	9.8	13.0
C[C@@H]1CN([C@H](C)CO)C(=O)c2cc(NC(=O)Nc3ccc(C(F)(F)F)cc3)ccc2O[C@H]1CN(C)Cc1ccc(Cl)c(Cl)c1	0.7	-1.9	6.5	-21.0	2.3	-2.0	x	x	x	x
CCCc1cc(C(=O)Nc2ccc(C(=O)c3ccccc3)cc2)n(C)n1	-9.4	-4.7	-1.2	71.9*	-1.5	-1.4	33.9*	54.7*	6.8	4.0
Cc1ccc(CSc2nnc(SCC(=O)N/N=C/c3c[nH]c4ccccc34)s2)cc1	5.9	2.6	3.6	78.9*	9.5	-0.9	28.1*	43.3	2.6	2.7
COc1cccc(OCc2cc(C(=O)N(Cc3ccccc3)CC3CC3)no2)c1	-4.5	-2.8	6.6	54.5*	1.9	0.3	28.1*	40.4	8.9	16.7
CC1CCCCN1S(=O)(=O)c1cccc(S(=O)(=O)N2CCOCC2)c1 (configuration not stated)	6.6	0.5	-10.9	-18.5	2.5	-1.3	x	x	x	x
CSCCC(NS(=O)(=O)c1ccc2c(c1)OCCO2)C(=O)N(C)Cc1ccc(C)cc1 (configuration not stated)	-5.2	0.5	11.4	63.2*	11.3	0.1	23.2*	46.8	11.1	11.3
O=C1CC(c2ccc(F)cc2)CC(O)=C1C=NCCN1CCNCC1 (configuration not stated)	-10.3	-0.8	3.8	3.3	-0.4	-5.5	x	x	x	x
